HDAC3 inhib = inhibitors of human histone deacetylase 3. recombinant HDAC3, fluorogenic peptide/trypsin coupled, fluorescence. O15379. inhibition, % at 8.3 µM. hit rate 0.15% among 320,000; in the data active = inhibition above about 26%, passing the limit was not always enough
Target sequence (O15379 whole entry, looked up): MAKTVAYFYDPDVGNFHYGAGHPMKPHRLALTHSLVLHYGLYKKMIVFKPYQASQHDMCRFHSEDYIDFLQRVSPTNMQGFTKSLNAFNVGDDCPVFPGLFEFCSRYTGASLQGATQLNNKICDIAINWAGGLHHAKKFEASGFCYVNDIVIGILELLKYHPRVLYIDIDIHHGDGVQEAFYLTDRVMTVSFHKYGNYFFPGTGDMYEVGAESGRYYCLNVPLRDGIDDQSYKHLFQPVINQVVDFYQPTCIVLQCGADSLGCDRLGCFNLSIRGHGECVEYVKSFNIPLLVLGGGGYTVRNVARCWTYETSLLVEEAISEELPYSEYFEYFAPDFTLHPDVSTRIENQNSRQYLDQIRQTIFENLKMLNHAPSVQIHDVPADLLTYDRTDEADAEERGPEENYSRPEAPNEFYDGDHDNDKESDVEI
M18AAP inhibitor = PfM18AAP enzyme inhibition; inhibition, % at 7.35 µM; recombinant PfM18AAP, H-Glu-NHMec fluorogenic cleavage; hit rate 1.2% among 290,000; AID 1822;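 active = inhibition above the campaign mean inhibition over all tested compounds plus 3 SD, cut at about 28% in these data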
SENP1 FRET inh = inhibitors of human SENP1 SUMO protease catalytic domain. Q9P0U3. recombinant SENP1 catalytic domain, CyPet-SUMO1-YPet FRET cleavage. inhibition, % at 10 µM. hit rate 0.21% among 360,000;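 active = inhibition at least 30% at 10 µM, raw YFP signal under a set limit, fluorescence ratio 0.5 to 1.5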
Target sequence (Q9P0U3 419-644 limits assumed): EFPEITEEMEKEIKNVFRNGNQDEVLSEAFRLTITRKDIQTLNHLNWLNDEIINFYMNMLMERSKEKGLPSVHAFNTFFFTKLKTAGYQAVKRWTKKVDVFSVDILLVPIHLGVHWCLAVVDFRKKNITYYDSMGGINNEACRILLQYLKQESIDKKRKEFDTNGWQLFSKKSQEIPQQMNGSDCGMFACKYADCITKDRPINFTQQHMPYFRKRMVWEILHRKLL
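Test system: human SENP1 catalytic domain; medium: Tris pH 8 buffer plus EDTA, NaCl, BME, BSA, NP40, catalase; incubation: 50 min reaction at room temperature; technique: FRET, CFP and YFP emission; controls: no-enzyme low control and enzyme-plus-DMSO high control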
GAA850 FXN act = frataxin GAA850 promoter activation; HEK293 lucGAA850 FXN promoter luciferase reporter, 24 h; percent of 10 µM SAHA response; activation, % at 6 µM; hit rate 0.56% among 360,000;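 active = activation above the average of all compounds screened plus 3 SD, cutoff fixed separately per campaign, cut at about 7.5% in these data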
Fh CTSL1 inh = counter-screen for PFM18AAP inhibitors: inhibitors of F. hepatica cathepsin L1 | recombinant F. hepatica cathepsin L1, Z-Leu-Arg-MCA fluorescence | inhibition, % at 5.96 µM | hit rate 0.49% among 300,000;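 active = inhibition above the mean of all tested compounds plus 3 SD, set per screening campaign, cut at about 17% in these data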
AHR act = activates the human aryl hydrocarbon receptor. AHR-responsive luciferase reporter cells, luminescence. activation, % at 5 µM. hit rate 2.5% among 320,000. AID 2796; in the data active = activation above about 47%
A number is an active result. Hits are enriched below; roughly 4.2% of the tested compounds scored in any of these assays.

COc1ccccc1NC(=O)/C=C/c1cc([N+](=O)[O-])ccc1OC(F)F was read as HDAC3 inhib inactive, M18AAP inhibitor inactive, SENP1 FRET inh inactive, GAA850 FXN act inactive, Fh CTSL1 inh inactive and AHR act 49.0.
For CCn1c2ccccc2c2cc(NC(=O)COc3ccccc3OC)ccc21 the results were HDAC3 inhib inactive, M18AAP inhibitor inactive, SENP1 FRET inh inactive, GAA850 FXN act inactive, Fh CTSL1 inh inactive and AHR act 62.
For O=C(NNC(=O)c1cc2cc3ccccc3nc2s1)c1cccc(Cl)c1 the results were HDAC3 inhib inactive, M18AAP inhibitor inactive, SENP1 FRET inh inactive, GAA850 FXN act inactive, Fh CTSL1 inh inactive and AHR act 48.
Screening CN(C)c1ccc(-c2cc([C@H]3[C@@H]4C=CCC[C@@]4(C)C(=O)N3Cc3ccccc3)ccc2F)cc1 returned HDAC3 inhib inactive, SENP1 FRET inh 48, GAA850 FXN act inactive, Fh CTSL1 inh inactive and AHR act inactive.
Cc1cc2c(=O)[nH]cnc2s1 was read as HDAC3 inhib inactive, M18AAP inhibitor inactive, SENP1 FRET inh inactive, GAA850 FXN act inactive, Fh CTSL1 inh inactive and AHR act inactive.
`CCN(CC)C(=S)Nc1ccc2nc3n(c(=O)c2c1)CCCCC3` gave HDAC3 inhib inactive, M18AAP inhibitor inactive, SENP1 FRET inh inactive, GAA850 FXN act inactive, Fh CTSL1 inh inactive and AHR act inactive.
Cc1cccc(/C=N/Nc2ccc3ccccc3n2)c1 was read as HDAC3 inhib inactive, M18AAP inhibitor inactive, SENP1 FRET inh inactive, GAA850 FXN act inactive, Fh CTSL1 inh inactive and AHR act inactive.
`Cc1[nH]c2ccccc2c1C(=O)CCl` gave M18AAP inhibitor inactive, SENP1 FRET inh inactive and GAA850 FXN act inactive.
COc1cccc(Nc2nnc(SCc3nc4ccccc4s3)s2)c1 was read as HDAC3 inhib inactive, M18AAP inhibitor inactive, SENP1 FRET inh inactive, GAA850 FXN act inactive, Fh CTSL1 inh inactive and AHR act 67.
For CCOC(=O)CCCCCC(=O)Nc1ccc2c(c1)C(=O)N([C@@H](C)CO)C[C@H](C)[C@H](CN(C)C(=O)Nc1ccc(F)cc1)OCCCC[C@H](C)O2 the results were SENP1 FRET inh inactive and GAA850 FXN act inactive.
COc1cccc(CN2CCc3[nH]c(=S)[nH]c(=O)c3C2)c1 was read as M18AAP inhibitor 29.9, SENP1 FRET inh inactive, GAA850 FXN act inactive, Fh CTSL1 inh inactive and AHR act inactive.
`S=c1[nH]nc(-c2ccccc2)n1/N=C/c1cccs1` gave HDAC3 inhib inactive, M18AAP inhibitor inactive, SENP1 FRET inh inactive, GAA850 FXN act inactive, Fh CTSL1 inh inactive and AHR act inactive.
CCCc1cc(C(=O)Nc2sc(C)c(C)c2C(=O)OCC)no1 was read as M18AAP inhibitor 35, SENP1 FRET inh inactive and GAA850 FXN act inactive.
`CNC(=S)N/N=C(\C)c1ccc(N2CCOCC2)cc1` gave M18AAP inhibitor inactive, SENP1 FRET inh inactive and GAA850 FXN act inactive.
For Cc1cccc(C2Nc3ccccc3C(=O)N2NC(=O)c2ccc([N+](=O)[O-])cc2)n1 (stereo unspecified) the results were HDAC3 inhib inactive, M18AAP inhibitor 40, SENP1 FRET inh inactive, GAA850 FXN act inactive, Fh CTSL1 inh inactive and AHR act inactive.
Screening CCN1CCCC1CN(Cc1cc2ccc(C)cc2[nH]c1=O)C(=S)Nc1cccc(OC)c1 (stereo unspecified) returned HDAC3 inhib inactive, M18AAP inhibitor inactive, SENP1 FRET inh inactive, GAA850 FXN act inactive, Fh CTSL1 inh inactive and AHR act 59.
`Cc1ccc(-c2nnc3n2N=C(c2ccc(Br)cc2)CS3)cc1` gave HDAC3 inhib inactive, M18AAP inhibitor inactive, SENP1 FRET inh inactive, GAA850 FXN act inactive, Fh CTSL1 inh inactive and AHR act inactive.
Screening CCOc1cc(CNc2ccc3cn[nH]c3c2)ccc1OC returned HDAC3 inhib inactive, M18AAP inhibitor inactive, SENP1 FRET inh inactive, GAA850 FXN act inactive, Fh CTSL1 inh inactive and AHR act 53.
`Cc1cc(=O)n2[nH]cc(C(=O)O)c2n1` gave HDAC3 inhib inactive, M18AAP inhibitor 29.1, SENP1 FRET inh inactive, GAA850 FXN act inactive, Fh CTSL1 inh inactive and AHR act inactive.
COC(=O)c1cc(OC)c(OC)cc1NCC(=O)Nc1ccc(OC)c(OC)c1 was read as HDAC3 inhib inactive, M18AAP inhibitor inactive, SENP1 FRET inh inactive, GAA850 FXN act inactive, Fh CTSL1 inh inactive and AHR act 72.
For O=c1c2cc(Cl)ccc2nc(-c2ccc([N+](=O)[O-])cc2)n1O the results were HDAC3 inhib inactive, M18AAP inhibitor inactive, SENP1 FRET inh inactive, GAA850 FXN act inactive, Fh CTSL1 inh inactive and AHR act inactive.
For Cn1c(=O)c(C(=O)NCCc2ccccc2)c(O)c2ccccc21 the results were HDAC3 inhib inactive, M18AAP inhibitor inactive, SENP1 FRET inh inactive, GAA850 FXN act inactive, Fh CTSL1 inh inactive and AHR act 72.
For CCn1cnc2sc(C(=O)Nc3ccccc3OC)c(C)c2c1=O the results were HDAC3 inhib inactive, M18AAP inhibitor inactive, SENP1 FRET inh inactive, GAA850 FXN act inactive, Fh CTSL1 inh inactive and AHR act 67.6.
For Cc1cc(N2CCN(c3ncccn3)CC2)nc2c(C)cccc12 the results were HDAC3 inhib inactive, M18AAP inhibitor inactive, SENP1 FRET inh inactive, GAA850 FXN act inactive, Fh CTSL1 inh inactive and AHR act 71.7.
Screening COCCn1c(SCc2ccc(Cl)cc2)nc2c1c(=O)[nH]c(=O)n2C returned HDAC3 inhib inactive, SENP1 FRET inh inactive, GAA850 FXN act inactive, Fh CTSL1 inh inactive and AHR act inactive.
`Cc1n[nH]c(=S)n1/N=C/c1ccccc1OCc1ccc(Cl)cc1Cl` gave HDAC3 inhib inactive, M18AAP inhibitor inactive, SENP1 FRET inh inactive, GAA850 FXN act inactive, Fh CTSL1 inh inactive and AHR act 49.
COc1ccc(C(=O)Nc2ccccc2C(=O)NCCN2CCOCC2)cc1OC was read as HDAC3 inhib inactive, M18AAP inhibitor inactive, SENP1 FRET inh inactive, GAA850 FXN act inactive, Fh CTSL1 inh inactive and AHR act inactive.
`CCOCCCNC(=O)c1ccc2c(c1)N(Cc1ccccc1)C(=O)CS2=O` (stereo unspecified) gave HDAC3 inhib inactive, M18AAP inhibitor 28.5, SENP1 FRET inh inactive, GAA850 FXN act inactive, Fh CTSL1 inh inactive and AHR act inactive.
For CCN1/C(=C/c2ccc3cc(C)ccc3[n+]2CC)Sc2cc(C)ccc21 the results were M18AAP inhibitor inactive, SENP1 FRET inh inactive and GAA850 FXN act inactive.
Screening O=C(NCCN1CCOCC1)c1cccc(S(=O)(=O)N(Cc2ccccc2)c2ccccc2)c1 returned HDAC3 inhib inactive, SENP1 FRET inh inactive, GAA850 FXN act inactive, Fh CTSL1 inh inactive and AHR act inactive.
